According to ChEMBL document CHEMBL2086252, “Syntheses and evaluation of anticonvulsant activity of novel branched alkyl carbamates” (J Med Chem, 2012):
Calls of active or inactive are those of the source. The rule behind the calls is not given here.

Columns and labels:
[1] = tested on: Rattus norvegicus; experiment: Neurotoxicity in pilocarpine-induced status epilepticus Sprague-Dawley albino rat model assessed as minimal motor impairment at 300 mg/kg, ip after 1 hr by rotarod test; format: toxicity, organism-based; parameters: dose 300 mg/kg, route intraperitoneal; settings: in vivo
Summary of the method: (§1)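 Rat pilocarpine status epilepticus model: test carbamate given at 0 or 30 min after the first observed Racine stage 3 motor seizure, which marks SE onset. Neurotoxicity was scored within the same model.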

[2] = tested on: Rattus norvegicus; experiment: Neurotoxicity in pilocarpine-induced status epilepticus Sprague-Dawley albino rat model assessed as minimal motor impairment at 100 mg/kg, ip after 0.5 hrs by rotarod test; format: toxicity, organism-based; parameters: dose 100 mg/kg, route intraperitoneal; settings: in vivo
[3] = tested on: Mus musculus; experiment: Anticonvulsant activity in albino CF1 mouse assessed as protection against maximal electroshock-induced seizures at 30 mg/kg, ip after 4 hrs; format: functional, organism-based; parameters: dose 30 mg/kg
Summary of the method: (§2)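 Mice dosed ip at 30, 100 or 300 mg/kg, then tested 0.5 h and 4 h after administration in the MES or scMet test. Protection was recorded as animals protected over animals tested. Neurotoxicity was recorded as motor impairment or sedation, as animals affected over animals tested.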

[4] = tested on: Rattus norvegicus; experiment: Neurotoxicity in Sprague-Dawley albino rat assessed as minimal motor impairment at 30 mg/kg, po by rotarod test; format: toxicity, organism-based; parameters: dose 30 mg/kg, route oral; settings: in vivo
Summary of the method: (§3)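 Rats dosed orally. Anti-MES protection was scored as animals protected over animals tested at each time after dosing. Neurotoxicity was scored as motor impairment or sedation, as animals affected over animals tested.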

[5] = tested on: Rattus norvegicus; experiment: Anticonvulsant activity in Sprague-Dawley albino rat assessed as protection against maximal electroshock-induced seizures at 30 mg/kg, po after 30 mins; format: functional, organism-based; parameters: dose 30 mg/kg; summary of the method: as §3
[6] = tested on: Mus musculus; experiment: Anticonvulsant activity in albino CF1 mouse assessed as protection against subcutaneous metrazol-induced seizures at 300 mg/kg, ip after 4 hrs; format: functional, organism-based; parameters: dose 300 mg/kg; summary of the method: as §2
[7] = tested on: Rattus norvegicus; experiment: Neurotoxicity in pilocarpine-induced status epilepticus Sprague-Dawley albino rat model assessed as minimal motor impairment at 300 mg/kg, ip after 0.25 hr by rotarod test; format: toxicity, organism-based; parameters: dose 300 mg/kg, route intraperitoneal; settings: in vivo; summary of the method: as §1
[8] = tested on: Rattus norvegicus; experiment: Neurotoxicity in pilocarpine-induced status epilepticus Sprague-Dawley albino rat model assessed as minimal motor impairment at 100 mg/kg, ip after 1 hr by rotarod test; format: toxicity, organism-based; parameters: dose 100 mg/kg, route intraperitoneal; settings: in vivo
[9] = tested on: Mus musculus; experiment: Anticonvulsant activity in albino CF1 mouse assessed as protection against subcutaneous metrazol-induced seizures at 300 mg/kg, ip after 0.5 hrs; format: functional, organism-based; parameters: dose 300 mg/kg; summary of the method: as §2
[10] = tested on: Rattus norvegicus; experiment: Neurotoxicity in pilocarpine-induced status epilepticus Sprague-Dawley albino rat model assessed as minimal motor impairment at 30 mg/kg, ip after 0.25 hr by rotarod test; format: toxicity, organism-based; parameters: dose 30 mg/kg, route intraperitoneal; settings: in vivo; summary of the method: as §1
[11] = tested on: Rattus norvegicus; experiment: Neurotoxicity in pilocarpine-induced status epilepticus Sprague-Dawley albino rat model assessed as minimal motor impairment at 100 mg/kg, ip after 2 hrs by rotarod test; format: toxicity, organism-based; parameters: dose 100 mg/kg, route intraperitoneal; settings: in vivo
[12] = tested on: Mus musculus; experiment: Anticonvulsant activity in albino CF1 mouse assessed as protection against subcutaneous metrazol-induced seizures at 100 mg/kg, ip after 0.5 hrs; format: functional, organism-based; parameters: dose 100 mg/kg; summary of the method: as §2
[13] = tested on: Rattus norvegicus; experiment: Neurotoxicity in pilocarpine-induced status epilepticus Sprague-Dawley albino rat model assessed as minimal motor impairment at 30 mg/kg, ip after 1 hr by rotarod test; format: toxicity, organism-based; parameters: dose 30 mg/kg, route intraperitoneal; settings: in vivo; summary of the method: as §1
[14] = tested on: Mus musculus; experiment: Anticonvulsant activity in albino CF1 mouse assessed as protection against subcutaneous metrazol-induced seizures at 100 mg/kg, ip after 4 hrs; format: functional, organism-based; parameters: dose 100 mg/kg; summary of the method: as §2
[15] = tested on: Mus musculus; experiment: Anticonvulsant activity in albino CF1 mouse assessed as protection against maximal electroshock-induced seizures at 300 mg/kg, ip after 4 hrs; format: functional, organism-based; parameters: dose 300 mg/kg; summary of the method: as §2
[16] = tested on: Mus musculus; experiment: Neurotoxicity in albino CF1 mouse assessed as minimal motor impairment at 30 mg/kg, ip after 4 hrs by rotarod test; format: toxicity, organism-based; parameters: dose 30 mg/kg, route intraperitoneal; settings: in vivo; summary of the method: as §2
[17] = tested on: Rattus norvegicus; experiment: Anticonvulsant activity in Sprague-Dawley albino rat assessed as protection against pilocarpine-induced status epilepticus at 130 mg/kg, ip administered 0 and 30 mins after status epilepticus onset
[18] = tested on: Mus musculus; experiment: Anticonvulsant activity in albino CF1 mouse assessed as protection against subcutaneous metrazol-induced seizures at 30 mg/kg, ip after 4 hrs; format: functional, organism-based; parameters: dose 30 mg/kg; summary of the method: as §2
[19] = tested on: Mus musculus; experiment: Neurotoxicity in albino CF1 mouse assessed as minimal motor impairment at 300 mg/kg, ip after 0.5 hrs by rotarod test; format: toxicity, organism-based; parameters: dose 300 mg/kg, route intraperitoneal; settings: in vivo; summary of the method: as §2
[20] = tested on: Rattus norvegicus; experiment: Neurotoxicity in pilocarpine-induced status epilepticus Sprague-Dawley albino rat model assessed as minimal motor impairment at 30 mg/kg, ip after 4 hrs by rotarod test; format: toxicity, organism-based; parameters: dose 30 mg/kg, route intraperitoneal; settings: in vivo; summary of the method: as §1
[21] = tested on: Rattus norvegicus; experiment: Anticonvulsant activity in Sprague-Dawley albino rat assessed as protection against maximal electroshock-induced seizures at 30 mg/kg, po after 15 mins; format: functional, organism-based; parameters: dose 30 mg/kg; summary of the method: as §3
[22] = tested on: Rattus norvegicus; experiment: Neurotoxicity in pilocarpine-induced status epilepticus Sprague-Dawley albino rat model assessed as minimal motor impairment at 300 mg/kg, ip after 2 hrs by rotarod test; format: toxicity, organism-based; parameters: dose 300 mg/kg, route intraperitoneal; settings: in vivo; summary of the method: as §1
[23] = tested on: Mus musculus; experiment: Neurotoxicity in albino CF1 mouse assessed as minimal motor impairment at 100 mg/kg, ip after 4 hrs by rotarod test; format: toxicity, organism-based; parameters: dose 100 mg/kg, route intraperitoneal; settings: in vivo; summary of the method: as §2
[24] = tested on: Rattus norvegicus; experiment: Neurotoxicity in pilocarpine-induced status epilepticus Sprague-Dawley albino rat model assessed as minimal motor impairment at 30 mg/kg, ip after 0.5 hrs by rotarod test; format: toxicity, organism-based; parameters: dose 30 mg/kg, route intraperitoneal; settings: in vivo; summary of the method: as §1
[25] = tested on: Rattus norvegicus; experiment: Anticonvulsant activity in Sprague-Dawley albino rat assessed as protection against maximal electroshock-induced seizures at 30 mg/kg, po after 2 hrs; format: functional, organism-based; parameters: dose 30 mg/kg; summary of the method: as §3
[26] = tested on: Mus musculus; experiment: Anticonvulsant activity in albino CF1 mouse assessed as protection against subcutaneous metrazol-induced seizures at 30 mg/kg, ip after 0.5 hrs; format: functional, organism-based; parameters: dose 30 mg/kg; summary of the method: as §2
[27] = tested on: Mus musculus; experiment: Neurotoxicity in albino CF1 mouse assessed as minimal motor impairment at 30 mg/kg, ip after 0.5 hrs by rotarod test; format: toxicity, organism-based; parameters: dose 30 mg/kg, route intraperitoneal; settings: in vivo; summary of the method: as §2
[28] = tested on: Rattus norvegicus; experiment: Neurotoxicity in pilocarpine-induced status epilepticus Sprague-Dawley albino rat model assessed as minimal motor impairment at 300 mg/kg, ip after 0.5 hrs by rotarod test; format: toxicity, organism-based; parameters: dose 300 mg/kg, route intraperitoneal; settings: in vivo; summary of the method: as §1
[29] = tested on: Mus musculus; experiment: Anticonvulsant activity in albino CF1 mouse assessed as protection against maximal electroshock-induced seizures at 30 mg/kg, ip after 0.5 hrs; format: functional, organism-based; parameters: dose 30 mg/kg; summary of the method: as §2
[30] = tested on: Rattus norvegicus; experiment: Neurotoxicity in pilocarpine-induced status epilepticus Sprague-Dawley albino rat model assessed as minimal motor impairment at 100 mg/kg, ip after 4 hrs by rotarod test; format: toxicity, organism-based; parameters: dose 100 mg/kg, route intraperitoneal; settings: in vivo
[31] = tested on: Mus musculus; experiment: Anticonvulsant activity in albino CF1 mouse assessed as protection against maximal electroshock-induced seizures at 300 mg/kg, ip after 0.5 hrs; format: functional, organism-based; parameters: dose 300 mg/kg; summary of the method: as §2
[32] = tested on: Rattus norvegicus; experiment: Neurotoxicity in pilocarpine-induced status epilepticus Sprague-Dawley albino rat model assessed as minimal motor impairment at 300 mg/kg, ip after 4 hrs by rotarod test; format: toxicity, organism-based; parameters: dose 300 mg/kg, route intraperitoneal; settings: in vivo; summary of the method: as §1
[33] = tested on: Rattus norvegicus; experiment: Anticonvulsant activity in Sprague-Dawley albino rat assessed as protection against maximal electroshock-induced seizures at 30 mg/kg, po after 4 hrs; format: functional, organism-based; parameters: dose 30 mg/kg; summary of the method: as §3
[34] = tested on: Mus musculus; experiment: Neurotoxicity in albino CF1 mouse assessed as minimal motor impairment at 100 mg/kg, ip after 0.5 hrs by rotarod test; format: toxicity, organism-based; parameters: dose 100 mg/kg, route intraperitoneal; settings: in vivo; summary of the method: as §2
[35] = tested on: Rattus norvegicus; experiment: Neurotoxicity in pilocarpine-induced status epilepticus Sprague-Dawley albino rat model assessed as minimal motor impairment at 100 mg/kg, ip after 0.25 hr by rotarod test; format: toxicity, organism-based; parameters: dose 100 mg/kg, route intraperitoneal; settings: in vivo
[36] = tested on: Mus musculus; experiment: Anticonvulsant activity in albino CF1 mouse assessed as protection against maximal electroshock-induced seizures at 100 mg/kg, ip after 4 hrs; format: functional, organism-based; parameters: dose 100 mg/kg; summary of the method: as §2
[37] = tested on: Mus musculus; experiment: Neurotoxicity in albino CF1 mouse assessed as minimal motor impairment at 300 mg/kg, ip after 4 hrs by rotarod test; format: toxicity, organism-based; parameters: dose 300 mg/kg, route intraperitoneal; settings: in vivo; summary of the method: as §2
[38] = tested on: Rattus norvegicus; experiment: Neurotoxicity in pilocarpine-induced status epilepticus Sprague-Dawley albino rat model assessed as minimal motor impairment at 30 mg/kg, ip after 2 hrs by rotarod test; format: toxicity, organism-based; parameters: dose 30 mg/kg, route intraperitoneal; settings: in vivo; summary of the method: as §1
[39] = tested on: Rattus norvegicus; experiment: Anticonvulsant activity in Sprague-Dawley albino rat assessed as protection against pilocarpine-induced status epilepticus at 200 mg/kg, ip; format: functional, organism-based; parameters: dose 200 mg/kg
Summary of the method: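 Pilocarpine status epilepticus model in rats. Number and severity of convulsive seizures were observed behaviourally.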

| Structure (SMILES) | Activity [2] | Activity [3] | Activity [6] | Activity [7] | Activity [8] | Activity [9] | Activity [11] | Activity [12] | Activity [14] | Activity [15] | Activity [16] | Activity [18] | Activity [19] | Activity [22] | Activity [23] | Activity [26] | Activity [27] | Activity [28] | Activity [29] | Activity [30] | further results |
| --- | --- | --- | --- | --- | --- | --- | --- | --- | --- | --- | --- | --- | --- | --- | --- | --- | --- | --- | --- | --- | --- |
| CC1(C)C(COC(N)=O)C1(C)C | Toxic | inactive | inactive | Toxic | Toxic | Active | Non-toxic | inactive | inactive | inactive | Non-toxic | inactive | Toxic | Toxic | Non-toxic | inactive | Non-toxic | Toxic | inactive | Non-toxic | Activity [1]: Toxic; Activity [4]: Non-toxic; Activity [5]: inactive; Activity [10]: Non-toxic; Activity [13]: Non-toxic; Activity [17]: inactive; Activity [20]: Non-toxic; Activity [21]: inactive; Activity [24]: Non-toxic; Activity [25]: inactive; Activity [31]: Active; Activity [32]: Non-toxic; Activity [33]: inactive; Activity [34]: Non-toxic; Activity [35]: Toxic; Activity [36]: inactive; Activity [37]: Non-toxic; Activity [38]: Non-toxic |
| CC(C)C(C)COC(N)=O (racemic) | Non-toxic | inactive | inactive | Toxic | Non-toxic | Active | Non-toxic | inactive | inactive | inactive | Non-toxic | inactive | Toxic | Non-toxic | Non-toxic | inactive | Non-toxic | Toxic | inactive | Non-toxic | Activity [31]: Active; Activity [32]: Non-toxic; Activity [34]: Non-toxic; Activity [39]: Active; Activity [35]: Non-toxic; Activity [36]: inactive; Activity [37]: Non-toxic |
